Screening results deposited in PubChem by several laboratories.
Only some compounds are listed: those with a hit (about 2.6% of all), similar ones and a draw of the others.
GSTO1 inh: blocks human GSTO1 in RBBP9 counter-screen | recombinant GSTO1, activity-based probe fluorescence polarization | 300,000 compounds, 1.1% hits | inhibition, % at 5.96 µM;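 active means inhibition above the campaign mean inhibition plus 3 SD, cut at about 35% in these data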
Target sequence (P78417 whole entry, looked up): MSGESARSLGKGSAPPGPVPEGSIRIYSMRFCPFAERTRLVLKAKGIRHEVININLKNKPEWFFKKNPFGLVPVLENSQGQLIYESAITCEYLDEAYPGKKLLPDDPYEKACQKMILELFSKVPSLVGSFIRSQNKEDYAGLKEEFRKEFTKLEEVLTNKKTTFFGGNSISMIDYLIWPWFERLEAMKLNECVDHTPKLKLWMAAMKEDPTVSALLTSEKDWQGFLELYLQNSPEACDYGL
PRMT1 inh: blocks human protein arginine methyltransferase 1. Q99873. recombinant PRMT1, activity-based probe fluorescence polarization. inhibition, % at 2.79 µM. 370,000 compounds, 1.3% hits. AID 652257;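 active means inhibition above about 21% made by adding two undisclosed values, limit read from the data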
Target sequence (Q99873 whole entry, looked up): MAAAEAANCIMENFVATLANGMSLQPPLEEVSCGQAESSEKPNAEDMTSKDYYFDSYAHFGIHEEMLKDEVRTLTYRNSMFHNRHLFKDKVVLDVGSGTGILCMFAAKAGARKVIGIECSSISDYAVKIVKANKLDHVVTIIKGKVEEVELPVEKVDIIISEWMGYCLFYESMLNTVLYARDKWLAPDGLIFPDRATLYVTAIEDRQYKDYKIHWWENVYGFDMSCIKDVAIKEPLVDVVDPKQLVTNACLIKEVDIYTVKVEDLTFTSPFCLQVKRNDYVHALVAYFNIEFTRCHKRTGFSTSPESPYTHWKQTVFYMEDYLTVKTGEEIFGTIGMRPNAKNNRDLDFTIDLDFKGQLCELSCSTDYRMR
TDP2 absorb: blocks human TDP2 phosphodiesterase activity; recombinant TDP2, T5PNP hydrolysis, p-nitrophenol absorbance 415 nm; inhibition, % at 12.8 µM; 370,000 compounds, 0.34% hits;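 active means inhibition above the mean of all tested compounds plus 3 SD, set per campaign, cut at about 25% in these data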
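test system = human TDP2 enzyme | input = TDP2 enzyme at 120 nM final | medium = 50 mM Tris-HCl pH 7.5 with Mg2+, KCl, DTT, BSA | also added = T5PNP substrate, 5 mM | times = 2 h at 37 °C | technique = epi absorbance | benchmarks = high control without enzyme, low control DMSO plus TDP2 | replication = each compound tested once, singlicate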
PAD4 FP inh: inhibitors of human PAD4; 330,000 compounds, 0.41% hits; inhibition, % at 6.36 µM; recombinant PAD4, RCA probe fluorescence polarization;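 active means percent inhibition above a cutoff equal to the mean of all tested compounds plus 3 SD, cut at about 15% in these data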
Apaf1 inhib: blocks human Apaf-1 apoptosome activity; O14727; reconstituted apoptosome caspase-3 activity, DEVD-Rh110 fluorescence; inhibition, % at 20 µM; 330,000 compounds, 0.71% hits; AID 489030; active means inhibition of at least 40% at 20 µM
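System: reconstituted apoptosome with Apaf-1, cytochrome c, caspase-9, procaspase-3, dATP; Signal: Rh110 fluorescence intensity; Schedule: 30 min compound preincubation, 50 min activation, room temperature; Reagent: cytochrome c trigger plus (Z-DEVD)2-Rh110 caspase-3 substrate.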
Hits are given with their value; i = inactive; nt = no result shown.

SMILES	GSTO1 inh	PRMT1 inh	TDP2 absorb	PAD4 FP inh	Apaf1 inhib
c1ccc2c(c1)-c1ccccc1C2N1CCOCC1	nt	24.5	i	nt	nt
CC(=O)N(C)C1=C(N2CCOCC2)C(=O)c2ccccc2C1=O	59	nt	nt	i	65
COCC(=O)N(C)[C@H]1C[C@H]2c3[nH]c4c(-c5ccccc5)cccc4c3CCN2C(=O)[C@H]1[C@H](C)O	nt	i	i	nt	nt
Cn1c(NCCN2CCCCC2)cc(=O)n(C)c1=O	i	23.6	i	i	i
CC(C)CN=C(NS(=O)(=O)c1ccccc1)C(Cl)(Cl)Cl	78.3	i	i	i	i
COc1ccc(OC)c(NC(=O)CSc2ncnc3sc(C)cc23)c1	nt	23.2	i	nt	nt
O=C1Cc2ccccc2C(=O)N1OCc1ccc(Cl)cc1Cl	i	i	i	i	67.6
Cc1ccnc(NC(=S)NC(=O)/C=C/c2ccco2)c1	i	23	i	i	i
O=C(O)c1ccc2c(c1)C(=O)/C(=C/c1ccccc1)C2=O	56	25	i	i	i
COc1ccc(CNS(=O)(=O)/C=C/c2cc(C)ccc2CNC(=O)OC(C)(C)C)cc1	nt	i	i	nt	nt
COc1ccc(-c2ccc(-c3nc4c(c(=O)[nH]c(=O)n4Cc4ccccc4)n3C)o2)c([N+](=O)[O-])c1	i	i	i	i	i
COc1ccc(N(CC(=O)Nc2ccc(C)cn2)S(=O)(=O)c2c(C)nn(C)c2C)cc1	i	i	i	i	i
O=C1CC(SCCc2nc3ccccc3[nH]2)C(=O)N1c1ccc(F)cc1 (stereo unspecified)	i	i	i	i	i
COc1ccc(C)c2sc(N(CCCN(C)C)C(=O)c3ccc(S(=O)(=O)N4CCc5ccccc5C4)cc3)nc12	i	i	i	i	nt
COc1ccccc1NS(=O)(=O)c1cccc(C(=O)N2CCN(C/C=C/c3ccccc3)CC2)c1	i	i	i	i	46
CCCCc1c(C)c2ccc(OCC(C)=O)cc2oc1=O	i	i	i	i	i
O=C(O)c1ccccc1CSC1=NCCS1	i	21.5	i	i	i
O=C(c1ccc(Cl)c(Cl)c1)N1CCC(=O)N([C@H](COCc2ccc(Cl)cc2)Cc2ccccc2)CC1	nt	i	i	nt	nt
O=S(=O)(Nc1ccc(O)c2ccccc12)c1ccc(Br)cc1	61.3	nt	nt	18.7	57.3
O=C1C=C[C@H]2CC[C@@H](O)[C@@H]1[C@@H]2Sc1ccccc1	nt	i	i	nt	nt
COc1cccc(Nc2ccc(N3CCCCC3)cc2)c1OC	nt	24	i	i	i
C=CCOC(=O)N1CCN(C(=O)c2ccc3c(c2)nc(C)n3C2CCCC2)CC1	nt	i	i	nt	nt
COC(=O)CNC(=O)C1Nc2ccccc2C2C=CCC12 (stereo unspecified)	42.7	36.7	i	i	i
CCCCn1c2ccccc2c2nnc(SCC(=O)NC3=NN=C(c4ccccc4)CS3)nc21	i	45	i	21	i
Nc1cccc(N2C(=O)c3cccc4c(N)ccc(c34)C2=O)c1	i	112.7	i	i	i
SMILES	GSTO1 inh	PRMT1 inh	TDP2 absorb	PAD4 FP inh	Apaf1 inhib
COC(=O)CCC(=O)OC1(C)C(=O)C=C2C=C(C3CC3)N(CC(C)C)C=C2C1=O (stereo unspecified)	nt	nt	nt	nt	53
NC(=O)CSc1cn(Cc2ccccc2)c2ccccc12	i	22.6	i	i	i
O=[N+]([O-])c1c(NCCCO)cc(SCc2ccco2)c2nonc12	35	64	i	i	i
O=C(CNc1ccc2c(c1)OCO2)N/N=C\c1ccccc1Cl	i	22	i	i	i
O=C(NC1CCCC1)C(c1ccc(F)cc1)N(Cc1ccccc1Cl)C(=O)CCl (stereo unspecified)	72	i	i	i	i
S=C(NCc1ccccc1)Nc1ccc2ccccc2c1	nt	i	i	nt	i
N#CCC[C@H]1CC[C@]2(CCCN(C(=O)c3ccco3)C2)O1	nt	i	i	nt	nt
CCN1CCN(CCCNC(=O)c2ccc(/C=C3/Oc4ccccc4N(Cc4cccc(C)c4)C3=O)cc2)CC1	i	nt	nt	i	47
CC(C(=O)N(C)C1CCS(=O)(=O)C1)N1C(=O)/C(=C/c2ccco2)SC1=S (stereo unspecified)	i	23.7	i	i	i
O=C(NCC(F)(F)F)c1ccc(S(=O)(=O)Nc2ccccc2N2CCCC2)cc1	nt	i	i	i	54.2
C#CCOCCOCCOCCNc1nc(N2CCN(C(=O)[C@H]([C@@H](C)CC)n3cc(CCC(=O)O)nn3)CC2)nc(N2CCN(C(=O)[C@H](CCCCN)n3cc(CCC(=O)O)nn3)CC2)n1	nt	i	i	nt	nt
C#CCOCCOCCOCCNc1nc(N2CCN(C(=O)CCCCCCCCCCNC(=O)[C@@H](CCC(=O)O)n3cc(CCCCCN)nn3)CC2)nc(N2CCN(C(=O)CCCCCCCCCCNC(=O)[C@H](CO)n3cc(CCCCCN)nn3)CC2)n1	i	nt	nt	i	54
CCn1c2ccc(C)cc2c2nnc(SCCN3CCOCC3)nc21	i	i	i	i	i
CC(C)N1CCc2c(-c3nc4ccccc4s3)csc2C1	nt	i	i	nt	nt
O=C(C=C1SCCS1)/C=C/c1ccco1	i	22	i	i	i
Cc1ccc(-c2nnc(SCC(=O)NNC(=S)Nc3ccccc3)n2C2CCCCC2)cc1	nt	i	i	nt	nt
Cc1ccccc1C(=O)N1CCC(C(=O)N2CCN(c3ncccn3)CC2)CC1	nt	i	i	i	i
Cc1ccc(-c2cc(C(=O)OCC(=O)N(C)C3CCS(=O)(=O)C3)c3ccccc3n2)o1 (stereo unspecified)	i	i	i	i	i
COc1ccc(OC)c(C2CC(=O)N3CN(c4ccc(C)c(Cl)c4)CSC3=C2C#N)c1 (stereo unspecified)	i	i	i	i	i
O=C(CSc1nc2cc(Cl)ccc2s1)NC(=O)NCc1ccco1	i	21	i	i	i
CCOC(=O)c1c(C)[nH]c(C=Nc2ccc(OC)cc2)c1O	i	22	i	i	i
O=C(CSc1n[nH]c(=O)n1-c1cccnc1)Nc1ccccc1Cl	i	i	i	i	i
Cc1ccccc1CN1CCCCC(NC(=O)Nc2cccc([N+](=O)[O-])c2)C1=O (stereo unspecified)	nt	i	i	nt	nt
CCN(CC)C(=O)c1ncn2c1C(=O)N[C@@H](C)C2	nt	i	i	nt	nt
Cc1sc2nc(-c3cccnc3)[nH]c(=O)c2c1-c1ccccc1	i	22.8	i	i	i
SMILES	GSTO1 inh	PRMT1 inh	TDP2 absorb	PAD4 FP inh	Apaf1 inhib
CC(=O)NC1C(=O)N(CCN2CCOCC2)c2ccc(Cl)cc21 (stereo unspecified)	nt	21.9	i	nt	nt
Cc1cccc(C)c1OCc1nnc(SCC(=O)Nc2ccccc2F)o1	i	i	i	i	i
COc1ccc(C(CNC(=O)c2cccc(NS(=O)(=O)c3ccccc3)c2)N2CCCC2)cc1 (stereo unspecified)	nt	i	i	nt	nt
O=[N+]([O-])c1cccc(NCCCN2CCC(C(O)(c3ccccc3)c3ccccc3)CC2)c1	nt	i	i	nt	nt
O=C1CCC[C@@H]2C=C[C@H](c3ccc(Br)cc3)[C@H]3CCN1[C@@H]32	nt	i	i	nt	nt
C#CCOCCOCCOCCNc1nc(N2CCN(C(=O)CCCCCCCCCCNC(=O)[C@H](CCCN=C(N)N)n3cc(C[C@@H](C)CC)nn3)CC2)nc(N2CCN(C(=O)CCCCCCCCCCNC(=O)[C@@H]([C@H](C)CC)n3cc(CCCCCN)nn3)CC2)n1	i	nt	nt	i	80.1
Oc1ccc(/C=N/NC(=S)Nc2cccnc2)c(O)c1	i	i	i	i	i
COc1ccccc1N1C(=O)c2ccccc2NC1c1ccncc1 (stereo unspecified)	i	i	i	i	i
